The RNAGym collection of RNA variant scans (doi:10.1126/science.aae0568)
Variants at the floor of the assay were thinned out.

B1: tRNA (parent)
chain: GUUCCGUUGGCGUAAUGGUAACGCGUCUCCCUCCUAAGGAGAAGACUGCGGGUUCGAGUCCCGUACGGAACG

Variants of: B1
Test: yeast fitness relative to wild type (ratio to wild type); higher = fitter; tRNA-Arg(CCU), competitive growth, 37 C, YPD
Summary of the method: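 A pool of Saccharomyces cerevisiae strains, each with a tRNA-Arg(CCU) gene variant at the native genomic locus, was competed in YPD at 37°C for 24 hours across six parallel replicates. The variants had been chemically synthesised at a 3% per-site mutation rate over 69 sites, and gene amplicons before and after competition were read by 100-nucleotide paired-end sequencing. Darwinian fitness relative to wild type rested on changes in genotype frequencies. Genotypes required ≥ 100 starting reads, and estimates < 0.5 were set to 0.5.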

Variant | yeast fitness
GUUCCGUUGGCGUAAUGGUAACACGUCUCGCUCCUAAGGAGGAGACUGCGGGUUCGAGUCCCGUACGGAACG [G23A C30G A42G] | 0.524
GUUCCGUUGGCGUAAUGGUAACACGUCUCACUCCUAAGGAGAAGAGUGCGGGUUCGAGUCCCGUACGGAACG [G23A C30A C46G] | 0.706
GUUCCGUUGGCGUAAUGGUAACACGUCUCGCUGCUUAGGAGAAGAGUGCGGGUUGGAGUCCCGUACGGAACG [G23A C30G C33G A36U C46G C55G] | 0.589
GUUCCGUUGGCGUAAUGGUAACACGUCUCACUCCUAAGGAGAAGACUGCGGGUUUGAGUCCCGUACGGAACG [G23A C30A C55U] | ≤ 0.5
GUUCCGUUGGCGUAAUGGUAACACGUCUCUCUCCUAAGGAGAAGACUGCGGGUUCGAGUCCCGUAUGGAACG [G23A C30U C66U] | ≤ 0.5
GUUCCGUUGGCGUAAUGGUAACACGUCUCUCUCCUAAGGAGAAGACUGCGGGUUCGAGUCCCGUACGGACCG [G23A C30U A70C] | ≤ 0.5
GUUCCGUUGGCGUAAUGGUAACACGUCUCCUUCCUAAGGAGAAGACUCCGGGUUGGAGUCCCGUACGGUACG [G23A C31U G48C C55G A69U] | ≤ 0.5
GUUCCGUUGGCGUAAUGGUAACACGUCUCUCUCCUACGGAGAAGACUGCGGGUCCGAGUCCCGUACGGAACG [G23A C30U A37C U54C] | ≤ 0.5
GUUCCGUUGGCGUAAUGGUAACACGUCUUACUCCUAAGGAGAAGAGUGCGGGUUCGAGUCCCGUACGGAACG [G23A C29U C30A C46G] | ≤ 0.5
GUUCCGUUGGCGUAAUGGUAACACGUCUCACUCCUAGGGAGAAGACUGCGGGUUCGAGUCCCGUACGGAACG [G23A C30A A37G] | ≤ 0.5
GUUCCGUUGGCGUAAUGGUAACACGUCUCGCUCCUAAGGAGAAGACUGCGGGUUUGAGUCCCAUACGGAACG [G23A C30G C55U G63A] | 0.582
GUUCCGUUGGCGUAAUGGUAACACGUCUCACUCCUAAGGAGAUGACUGCGGGUUCGAGUCCCGUACGGAACG [G23A C30A A43U] | ≤ 0.5
GUUCCGUUGGCGUAAUGGUAACACGUCUCGCUCCUAAGGAGAAGACUGCGGGUUCGAGUCCCGUUCGGAACG [G23A C30G A65U] | ≤ 0.5
GUUCCGUUGGCGUAAUGGUAACACGUCUCUCUCCUAAGGAGAAGACUGCGGGUCCGAGUCCCGUACGGAACG [G23A C30U U54C] | 0.528
GUUCCGUUGGCGUAAUGGUAACACGUCUCCUUCCUAAGGAGAAGACUGCGGGUUCGAGUCCCGUACGGUACG [G23A C31U A69U] | 0.675
GUUCCGUUGGCGUAAUGGUAACACGUCUCGCUCCUAAGGAGAAGACUGCGGGUUCGAGUCCCGUACGGUACG [G23A C30G A69U] | ≤ 0.5
GUUCCGUUGGCGUAAUGGUAACACGUCUCACUCCUAGGGAGAAGACUGCGGGUUCGAGUCCCGUAUGGAACG [G23A C30A A37G C66U] | 0.539
GUUCCGUUGGCGUAAUGGUAACACGUCUCACUCCUAAGGAGAAGACUGCGGGUUCGAGUCCCGUACGGAACG [G23A C30A] | 0.792
GUUCCGUUGGCGUAAUGGUAACACGUCUUACUCCUAAGGAGAAGACUGCGGGUUCGAGUCCCGUACGGAACG [G23A C29U C30A] | 0.565

Variant | yeast fitness
GUUCCGUUGGCGUAAUGGUAACACGUCUCUCUCCUAAGGAGAAGACUGCGGGUUAGAGUCCCGUACGCAACG [G23A C30U C55A G68C] | ≤ 0.5
GUUCCGUUGGCGUAAUGGUAACACGUCUCCAUCCUAAGGAGAAGACUGCGGGUUCGAGUCCCGUACGGAACG [G23A C31A] | 0.644
GUUCCGUUGGCGUAAUGGUAACACGUCUCUCUCCGAAGGAGAAGUCUGCGGGUUCGCGUCCCGUACGGAACG [G23A C30U U35G A45U A57C] | 0.533
GUUCCGUUGGCGUAAUGGUAACACGUCUCCUUCCUAAGGAGAAGACUGCGGGUUCUAGUCCCGUUCGCAACG [G23A C31U G56U A65U G68C] | ≤ 0.5
GUUCCGUUGGCGUAAUGGUAACACGUCUCUCUCCUAAGGAGAAGACUGAGGGUUCGUGUCCCGUACGGACCG [G23A C30U C49A A57U A70C] | ≤ 0.5
GUUCCGUUGGCGUAAUGGUAACACGUCUCGCUGCUUAGGAGAAGAGUGCGGGUUGGAGUCUCGUACGGAACG [G23A C30G C33G A36U C46G C55G C61U] | 0.567
GUUCCGUUGGCGUAAUGGUAACACGUCUCUCUACUAAGGACUGGACUGCGGGUUCGAGUCCCGUACGGAACG [G23A C30U C33A G41C A42U A43G] | ≤ 0.5
GUUCCGUUGGCGUAAUGGUAACACGUCUCUCUCCUAAGGAGAAGACUGCGGGUUAGAGUCCCGUACGGAACG [G23A C30U C55A] | 0.573
GUUCCGUUGGCGUAAUGGUAACACGUCUCCUUGCUAAGGAGAAGACUGCGGGUUCGAGUCCCUUACGGAACG [G23A C31U C33G G63U] | ≤ 0.5
GUUCCGUUGGCGUAAUGGUAACACGUCUCUCUCCUAAGGAGAAGACUGCGGGUUUGAGUCCCGUACCGAACG [G23A C30U C55U G67C] | ≤ 0.5
GUUCCGUUGGCGUAAUGGUAACACGUCUCUCUCCUAAGGAGAAGACUGCGGGAUCGAGUCCCGUACGGAACG [G23A C30U U53A] | ≤ 0.5
GUUCCGUUGGCGUAAUGGUAACACGUCUCGCUCCUAAGGAGAAGACUGCGGGUUCGAGUCCCGUACAGAACG [G23A C30G G67A] | 0.726
GUUCCGUUGGCGUAAUGGUAACACGUCUCUCUCCUAAGGAGAAGACUACGGGUUAGAGUCCCGUACGGAACG [G23A C30U G48A C55A] | ≤ 0.5
GUUCCGUUGGCGUAAUGGUAACACGUCUUCUUCCUAAGGAGGAGACUGCGGGUUCGAGUCACGUACGGAACG [G23A C29U C31U A42G C61A] | ≤ 0.5
GUUCCGUUGGCGUAAUGGUAACACGUCUCUCUACUAAGGACUAGACUGCGGGUUCGAGUCCCGUACGGAACG [G23A C30U C33A G41C A42U] | 0.555
GUUCCGUUGGCGUAAUGGUAACACGUCUCACUCCUAAGGAGAAGACUGCGAGUUCGAGUCCCGUACGGAACG [G23A C30A G51A] | 0.562
GUUCCGUUGGCGUAAUGGUAACACGUCUCCUUGCUAAGGAGAAGACUGCGGGUUCGAGUCCCGUACGGAACG [G23A C31U C33G] | 0.523
GUUCCGUUGGCGUAAUGGUAACACGUCUCCAUCCUAAGGAGAAGACUGCCGGUUGGAGUCCCGUACGGAACG [G23A C31A G50C C55G] | 0.548
GUUCCGUUGGCGUAAUGGUAACACGUCUCUCUCCUAAGGAGAAGACUGCGGGUUCGAGUCCCGUACGGGGCG [G23A C30U A69G A70G] | ≤ 0.5
